Tests used:
Acyl-CoA desaturase 1 [1] = target: T1, Acyl-CoA desaturase 1 (Rattus norvegicus, UniProt P07308); assay: Inhibition of SCD-1 activity in Sprague-Dawley rat microsome assessed as reduction in [I-14C] stearoyl CoA desaturation by scintillation counting; format: microsomes
T1 sequence (P07308 whole entry): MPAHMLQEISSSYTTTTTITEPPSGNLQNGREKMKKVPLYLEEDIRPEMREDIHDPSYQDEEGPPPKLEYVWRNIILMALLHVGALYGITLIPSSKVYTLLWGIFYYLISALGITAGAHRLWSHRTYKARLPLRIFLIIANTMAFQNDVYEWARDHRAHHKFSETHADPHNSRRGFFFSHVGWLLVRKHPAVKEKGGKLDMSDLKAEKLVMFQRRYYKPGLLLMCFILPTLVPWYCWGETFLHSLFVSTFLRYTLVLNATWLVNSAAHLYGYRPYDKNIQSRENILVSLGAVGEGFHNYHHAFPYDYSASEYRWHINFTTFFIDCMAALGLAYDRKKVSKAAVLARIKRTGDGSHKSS

Zone of skin [2] = assay: Drug uptake in skin of C57BL6 mouse at 10 mg/kg, po measured 6 hrs post dose; format: ADME, organism-based; set-up: dose 10 mg/kg, route oral; settings: in vivo
Liver [3] = assay: Drug uptake in liver of C57BL6 mouse at 10 mg/kg, po measured 6 hrs post dose; format: ADME, organism-based; set-up: dose 10 mg/kg, route oral; settings: in vivo
Liver [4] = assay: Drug uptake in liver of Sprague-Dawley rat at 10 mg/kg, po measured 6 hrs post dose; format: ADME, organism-based; set-up: dose 10 mg/kg, route oral; settings: in vivo
Mus musculus [5] = assay: Antidiabetic activity in diet-induced obese C57BL6 mouse assessed as reduction in glucose AUC at 7 to 30 mg/kg, po administered 1 hr before oral glucose administration measured 2 hrs thereafter; format: functional; settings: dose mg/kg 7-30
How it was run: (§1)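 Male C57/Bl6 mice were kept on a high fat diet for at least 14 weeks from 6 weeks of age, then fasted 16 h. Compound was given orally 1 h before a 2 g/kg oral glucose load.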

[6] = Drug uptake in eye of Sprague-Dawley rat at 10 mg/kg, po measured 6 hrs post dose; format: ADME, organism-based; set-up: dose 10 mg/kg, route oral; settings: in vivo
Mus musculus [7] = assay: Antidiabetic activity in diet-induced obese C57BL6 mouse assessed as reduction in glucose AUC at 3 to 7 mg/kg, po administered 1 hr before oral glucose administration measured 2 hrs thereafter; format: functional; settings: dose mg/kg 3-7
Mus musculus [8] = assay: Toxicity in diet-induced obese C57BL6 mouse assessed as adverse effect in skin at 20 to 60 mg/kg, po BID measured within 4 weeks; format: organism-based; set-up: dose 20-60 mg/kg, route oral; settings: in vivo, 672 h
How it was run: (§2)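 Male C57/Bl6 mice on high fat diet for at least 18 weeks from 6 weeks of age. Given 7 days vehicle run-in (1% methocel bid), then randomized by body weight and dosed orally at 20 or 60 mg/kg bid for 28 days (n = 8–10/group). Skin (hair loss/lesion) and eye (squint to closure) scored 0–3 twice weekly.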

[9] = Oral bioavailability in dog; format: ADME, organism-based, Canis lupus familiaris; settings: in vivo
Mus musculus [10] = assay: Antidiabetic activity in diet-induced obese C57BL6 mouse assessed as reduction in body weight gain at 60 mg/kg, po BID; format: functional; set-up: scale not given: the % may be the effect or the level left
How it was run: (§3)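 Male C57/Bl6 mice were fed a high fat diet for at least 18 weeks from 6 weeks of age, then given vehicle (1% methocel, bid) for 7 days and randomized by body weight. Oral dosing (qd or bid) ran for 28 days, with n = 8–10/group. Body weight, food intake and skin/eye scores were recorded twice weekly.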

Zone of skin [11] = assay: Drug uptake in skin of Sprague-Dawley rat at 10 mg/kg, po measured 6 hrs post dose; format: ADME, organism-based; set-up: dose 10 mg/kg, route oral; settings: in vivo
[12] = Drug uptake in skin of female rhesus monkey at 5 mg/kg, po measured 6 hrs post dose; format: ADME, organism-based, Macaca mulatta, Zone of skin; set-up: dose 5 mg/kg, route oral; settings: in vivo
Mus musculus [13] = assay: Antidiabetic activity in diet-induced obese C57BL6 mouse assessed as reduction in glucose AUC at 7 to 10 mg/kg, po administered 1 hr before oral glucose administration measured 2 hrs thereafter; format: functional; settings: dose mg/kg 7-10
Mus musculus [14] = assay: Toxicity in diet-induced obese C57BL6 mouse assessed as adverse effect in eye at 20 to 60 mg/kg, po BID measured within 4 weeks; format: organism-based; set-up: dose 20-60 mg/kg, route oral; settings: in vivo, 672 h; how it was run: as §2
Mus musculus [15] = assay: Antidiabetic activity in diet-induced obese C57BL6 mouse assessed as reduction in body weight gain at 20 mg/kg, po BID; format: functional; set-up: scale not given: the % may be the effect or the level left; how it was run: as §3
[16] = Oral bioavailability in mouse; format: ADME, organism-based; settings: in vivo
How it was run: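 Fasted male C57BL6 mice given 2 mg/kg IV and 10 mg/kg PO. Plasma drug levels measured by LC-MS/MS, mean of n = 3 animals, and PK parameters derived from these.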

Liver [17] = assay: Drug uptake in liver of Beagle dog at 5 mg/kg, po measured 6 hrs post dose; format: ADME, organism-based, Canis lupus familiaris; set-up: dose 5 mg/kg, route oral; settings: in vivo
[18] = Drug uptake in eye of C57BL6 mouse at 10 mg/kg, po measured 6 hrs post dose; format: ADME, organism-based; set-up: dose 10 mg/kg, route oral; settings: in vivo
Mus musculus [19] = assay: Toxicity in diet-induced obese C57BL6 mouse assessed as reduction in food intake at 20 to 60 mg/kg, po BID; format: organism-based; set-up: dose 20-60 mg/kg, route oral; settings: in vivo
How it was run: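 Obese male C57/Bl6 mice after at least 18 weeks of high fat diet and a 7-day vehicle run-in, randomized by body weight. Dosed orally at 20 or 60 mg/kg bid for 28 days (n = 8–10/group). Food consumption monitored twice weekly.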

Acyl-CoA desaturase 1 [20] = target: T1, Acyl-CoA desaturase 1; assay: Inhibition of SCD-1 activity in Sprague-Dawley rat Hepatocytes expressing organic anion transporting polypeptides assessed as reduction in [I-14C] […] desaturation by scintillation counting; format: cell-based, Hepatocyte
How it was run: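 Rat hepatocytes (4 × 10^6 cells/mL) were preincubated with compound for 15 min at 37 °C/5% CO2. 14C-stearic acid (final 0.5 μCi/mL) was then added for 1 h with shaking. Cells were washed, hydrolyzed in 2N NaOH at 75 °C for 1 h, acidified and extracted. Radiolabeled oleic and stearic acids were quantified by HPLC with flow scintillation detection. Mean of at least n = 3.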

[21] = Drug uptake in eye of Beagle dog at 5 mg/kg, po measured 6 hrs post dose; format: ADME, organism-based, Canis lupus familiaris; set-up: dose 5 mg/kg, route oral; settings: in vivo
Acyl-CoA desaturase 1 [22] = target: T1, Acyl-CoA desaturase 1; assay: Inhibition of rat SCD-1
Mus musculus [23] = assay: Antidiabetic activity in po dosed diet-induced obese fasted C57BL6 mouse assessed as increase in glucose clearance administered 1 hr before glucose challenge measured 12 hrs thereafter by OGTT; format: functional; settings: in the assay text read “2 hrs” for “12 hrs”; how it was run: as §1
[24] = Drug level in harderian gland of diet-induced obese C57BL6 mouse at 20 mg/kg, po BID; format: ADME, organism-based; set-up: dose 20 mg/kg, route oral; settings: in vivo, read-out: Drug uptake
How it was run: (§4)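 eDIO mice were dosed orally for 4 weeks, either 20 mg/kg bid or 5 mg/kg qd. Liver, Harderian gland and skin were taken at trough at study termination, and compound concentration was measured by LC-MS.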

Liver [25] = assay: Drug level in liver of diet-induced obese C57BL6 mouse at 20 mg/kg, po BID; format: ADME, organism-based; set-up: dose 20 mg/kg, route oral; settings: in vivo, read-out: Drug uptake; how it was run: as §4
[26] = Drug uptake in skin of Beagle dog at 5 mg/kg, po measured 6 hrs post dose; format: ADME, organism-based, Canis lupus familiaris, Zone of skin; set-up: dose 5 mg/kg, route oral; settings: in vivo
[27] = Apparent permeability across pig LLC-PK1 cells; format: ADME, cell-based, Sus scrofa
Mus musculus [28] = assay: Inhibition of SCD activity in liver of diet-induced obese C57BL6 mouse assessed as reduction in desaturation induces at 20 mg/kg, po BID administered for 4 weeks; format: functional; settings: 672 h
[29] = Drug uptake in eye of female rhesus monkey at 5 mg/kg, po measured 6 hrs post dose; format: ADME, organism-based, Macaca mulatta; set-up: dose 5 mg/kg, route oral; settings: in vivo
[30] = Drug uptake in liver of female rhesus monkey at 5 mg/kg, po measured 6 hrs post dose; format: ADME, organism-based, Macaca mulatta; set-up: dose 5 mg/kg, route oral; settings: in vivo
[31] = Oral bioavailability in rat; format: ADME, organism-based; settings: in vivo

- IC50 (Acyl-CoA desaturase 1 [1]): 3 nM
- Drug uptake (Zone of skin [2]): Active
- Drug uptake (Liver [3]): Active
- Drug uptake (Liver [4]): Active
- Drug uptake [6]: Active
- bioavailability [9]: 40%
- Drug uptake (Zone of skin [11]): Active
- Drug uptake [12]: Active
- bioavailability [16]: 12%
- Drug uptake (Liver [17]): Active
- Drug uptake [18]: Active
- IC50 (Acyl-CoA desaturase 1 [20]): 68 nM
- Drug uptake [21]: Active
- IC50 (Acyl-CoA desaturase 1 [22]): 3 nM
- concentration [24]: 900 nM
- concentration (Liver [25]): 5000 nM
- Drug uptake [26]: Active
- Papp [27]: 3.8 ×10⁻⁶ cm/s
- Drug uptake [29]: Active
- Drug uptake [30]: Active
- bioavailability [31]: 28%
SMILES: O=C(O)Cn1nnc(-c2cc(N3CCC(Oc4cc(F)ccc4Br)CC3)no2)n1 [MK-8245]
- inhibition (INH) (Mus musculus [5]): 89%
- inhibition (INH) (Mus musculus [7]): 36%
- Activity (Mus musculus [8]): Non-toxic
- Activity (Mus musculus [10]): 5%
- inhibition (INH) (Mus musculus [13]): 60%
- Activity (Mus musculus [14]): Non-toxic
- Activity (Mus musculus [15]): 5%
- Activity (Mus musculus [19]): Non-toxic
- ED50 (Mus musculus [23]): 7 mg/kg
- inhibition in vivo at 20 mg/kg (Mus musculus [28]): 63%
